Published values gathered from unrelated publications.
Compare with care: the assays were run in different laboratories.
FAP: Prolyl endopeptidase FAP (FAP, Homo sapiens, UniProt Q12884)
SRC: Proto-oncogene tyrosine-protein kinase Src (SRC, Homo sapiens, UniProt P12931)

The inhibition of CN(C)C(=O)COC(=O)Cc1ccc(OC(=O)c2ccc(NC(=N)N)cc2)cc1 is reported as 30% (FAP; enzyme activity; inhibitor; 10 µM).
For Cn1cc(-c2cccc(N3CCc4c(sc5c4CC(C)(C)C5)C3=O)c2CO)cc(Nc2ccncn2)c1=O, the inhibition was 5% (5'-AMP-activated protein kinase catalytic subunit alpha-2 (PRKAA2, Homo sapiens, UniProt P54646); enzyme activity; inhibitor; 1 µM).
C=CCn1c2cc(OC(=O)CCCCN3CCN(Cc4cccc(Cl)c4)CC3)ccc2c2ccnc(C)c21 gave an inhibition of 48.1% (Acetylcholinesterase (ACHE, Homo sapiens, UniProt P22303); enzyme activity; inhibitor; Ellman; 1 µM).
The inhibition of N#C[C@@H]1CC(F)(F)CN1C(=O)CNC(=O)c1ccnc2ccccc12 is reported as 100% (FAP; enzyme activity; inhibitor; 0.1 µM).
Cc1ncc(C)n2nc(/C=C/c3nc(N4CCCC4)cc(N4CCOCC4)n3)nc12 has an inhibition of -8% (C-X-C chemokine receptor type 4 (CXCR4, Homo sapiens, UniProt P61073); cell-free assay; 10 µM).
C#Cc1n[nH]c2c(-c3cn([C@@H](C)c4ccccc4)c(=O)[nH]c3=O)cc(F)cc12 gave an inhibition of 8.4% (SRC; enzyme activity; inhibitor; 0.1 µM).
CCOC(=O)c1ccc(OC(=O)CCCCCNC(=N)N)cc1 gave an inhibition of 12% (Stromelysin-2 (Homo sapiens, UniProt P09238); enzyme activity; inhibitor; 10 µM).
Cn1cc(-c2cc(F)cc(N3CCn4c(cc5c4CCCC5)C3=O)c2CO)cc(Nc2ccc(N3CCN(C4COC4)CC3)cn2)c1=O has an inhibition of 8% (Cyclin-dependent kinase 1, with cyclin B (CDK1, Homo sapiens, UniProt P06493); enzyme activity; inhibitor; 0.1 µM).
C#Cc1n[nH]c2c(-c3cn([C@@H](C)c4ccccn4)c(=O)[nH]c3=O)cc(F)cc12 gave an inhibition of 12.9% (SRC; enzyme activity; inhibitor; 0.1 µM).
